Ecoli WT expand: E. coli BW25113 growth inhibition, expanded screen; growth inhibition, % at 100 µM; AID 710; OD600 absorbance; 0.15% of 98,000 active;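 active = growth inhibition above about 50% at one test dose, limit read from the data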;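 also: growth measured after 20 h incubation at 37 °C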
PostGolgi yeast: growth inhibition of a yeast mutant, post-Golgi transport screen. post-Golgi transport phenotypic cell assay. inhibition, % at 10 µM. 0.9% of 98,000 active;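 also: yeast cells grown in 1536-well plates; yeast grown about 18 h at 30C before absorbance read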
PLAP activator: activators of human placental alkaline phosphatase; activation fold at 20 µM; P05187; AID 696; 1.2% of 96,000 active; purified PLAP enzyme, luminescent substrate read-out; hits give high values; in the data active = activation fold above about 2
Ecoli tolC: growth inhibitors of E. coli BW25113 tolC mutant; OD615; growth inhibition, % at 10 µM (by protocol); 2.2% of 65,000 active;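 active = growth inhibition at or above a cutoff equal to the mean over every tested compound plus 3 SD, cut at about 60% in these data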;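 also: growth measured after 20 h incubation at 37 °C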
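Material: E. coli BW25113 ΔtolC::kan, tolC deletion mutant strain. Measure: percent growth inhibition. Schedule: 37 °C, 20 h exposure. Doses: single-point testing at 10 µM. Signal: A615 absorbance measurement. Buffer or medium: kanamycin-containing LB broth (50 µg/mL).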
HePTP inhibitor: human HePTP phosphatase inhibition | 0.64% of 110,000 active | AID 521 | recombinant HePTP phosphatase activity, OD absorbance | P35236 | inhibition, % at 20 µM; in the data active = inhibition above about 50%;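 also: plate controls were vehicle for no effect and reference inhibitor for full effect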
Target sequence (P35236 whole entry, looked up): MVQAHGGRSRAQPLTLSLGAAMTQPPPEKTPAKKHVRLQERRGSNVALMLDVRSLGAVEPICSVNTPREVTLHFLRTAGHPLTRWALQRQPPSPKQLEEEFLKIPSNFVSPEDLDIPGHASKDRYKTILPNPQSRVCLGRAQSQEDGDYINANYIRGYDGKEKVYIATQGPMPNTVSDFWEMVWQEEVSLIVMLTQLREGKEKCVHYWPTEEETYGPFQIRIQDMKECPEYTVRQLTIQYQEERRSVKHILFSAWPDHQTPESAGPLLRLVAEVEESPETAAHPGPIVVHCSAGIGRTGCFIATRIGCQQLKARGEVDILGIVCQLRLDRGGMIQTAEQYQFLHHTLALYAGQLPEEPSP
PostGolgi ctrl: growth of the yeast control strain, post-Golgi counter-screen. efflux-deficient yeast background strain, growth absorbance A615, 16 h. inhibition, % at 10 µM. 5% of 98,000 active
Starred values were filed as active, the others as inactive; nt = not tested or not shown. This is a sample that favours compounds with a hit; in the whole collection about 5.4% have one here. Rule as the data show it, unless noted: active = inhibition above about 30%; inactive = the rest.

SMILES	Ecoli WT expand	PostGolgi yeast	PLAP activator	Ecoli tolC	HePTP inhibitor	PostGolgi ctrl
Cc1cccc(Nc2nc(NCc3ccco3)nc(N3CCOCC3)n2)c1	-13.0	2.6	1.2	61.9*	6.3	0.7
Cc1ccc(-c2csc(N(CC3CCCO3)C(=O)c3ccco3)n2)cc1 (stereo unspecified)	nt	nt	nt	66.6*	-5.0	nt
O=C(COc1ccccc1Cl)NNC(=O)C1CCCO1 (stereo unspecified)	10.0	7.4	2*	nt	nt	3.7
O=C(NCc1ccccc1)C(c1cccs1)N(Cc1cccs1)C(=O)c1cnccn1 (stereo unspecified)	5.0	-7.3	1.1	nt	nt	4.4
O=c1c2ccccc2nc(-c2ccc(Br)cc2)n1Cc1ccccc1	-12.0	8.5	1	nt	nt	52.3*
CCCCc1nc(N2CCOCC2)c(C#N)c2c1COC(C)(C)C2	13.0	0.2	1	13.3	7.6	17.0
COc1cc(-c2cc(OC)c3c(C)oc(C)c3c(=O)c2)ccc1O	7.0	6.5	1.2	6.7	0.3	45.0*
CCOC(=O)N1CCC(NC(=O)C2CCN(C(=O)N3CCOc4ccccc43)CC2)CC1	-4.0	-4.2	2.1*	-9.2	4.5	-0.5
O=C(Nc1ccc(N2CCN(C(=O)c3ccco3)CC2)c(Cl)c1)c1cc2ccccc2o1	-15.0	8.9	1.3	38.4	1.3	27.8
Fc1ccc(Sc2nc(-c3ccccc3)nnc2C(F)(F)F)cc1	4.0	16.1	0.6	nt	nt	72.1*
Cc1cc(C)cc(OCC(=O)Nc2ccc(N3CCN(C(=O)c4ccco4)CC3)cc2)c1	-1.0	-1.9	1.6	nt	nt	-2.5
CCSc1nnc(NC(=O)c2cc(C)nc3ccccc23)s1	-3.0	-6.9	1	nt	nt	39.1*
CCS(=O)(=O)N1CCC(C(=O)N2CCOCC2)CC1	1.0	-4.5	1	-18.8	1.1	2.8
O=C(CN(Cc1ccccc1)C(=O)c1cc2c(s1)CCC2)NCc1cccs1	-14.0	0.9	1	nt	nt	35.0*
CCCCc1c(C(=O)O)cc(OC)cc1C(=O)O	nt	nt	0.9	-10.5	9.4	nt
CCC(C(=O)N1CCN(c2cccc(Cl)c2)CC1)c1ccccc1 (stereo unspecified)	-6.0	-17.5	1.1	100.0*	3.0	12.1
O=c1cc(-c2ccccc2)[nH]c2nc3ccccc3n12	-5.0	-6.1	1.3	3.9	4.6	18.5
O=C(Nc1ccc(Cl)c(Cl)c1)N(Cc1cccnc1)Cc1ccco1	-11.0	96.3*	0.9	45.5	9.1	104.8*
Cc1cc(C)c2nc(N3CCC(C(=O)NCCCN4CCCCC4)CC3)sc2c1	8.0	-3.0	2*	nt	nt	5.5
COc1ccccc1CNC(=O)c1csc(Cc2ccc(Cl)cc2)n1	-15.0	-2.6	1	nt	nt	56.2*
COc1cccc(NC(=O)c2ccccc2-c2nc(-c3cccc(C)c3)no2)c1	-25.0	-3.0	1.3	37.7	5.0	34.3*
Cc1ccc2ccccc2c1COC(=O)c1nonc1N	-2.0	-3.9	0.8	-7.3	3.0	74.5*
CC(C)(C)n1nnnc1C(c1cccs1)N1CCN(c2ccccc2)CC1 (stereo unspecified)	-8.0	8.2	1	nt	nt	35.9*
COCCCNC(=S)NNC(=O)c1cccnc1	-8.0	-3.1	2.7*	nt	nt	6.7
CCOc1ccc(C(=O)N2CCN(c3ccc([N+](=O)[O-])cc3Cl)CC2)cc1	nt	nt	nt	nt	-13.1	nt
SMILES	Ecoli WT expand	PostGolgi yeast	PLAP activator	Ecoli tolC	HePTP inhibitor	PostGolgi ctrl
Cc1cccc(N2C(=O)CN=C2Nc2nc(C)cc(C)n2)c1	7.0	15.1	2.6*	nt	nt	2.8
Cc1ccc(C2CC(C(F)(F)F)n3nc(C(=O)NCc4ccco4)cc3N2)cc1 (stereo unspecified)	1.0	-2.4	1.3	6.1	13.0	32.1*
CCOC(=O)c1ccc(-n2c(=O)[nH]c3ccccc3c2=O)cc1	-8.0	-2.6	2*	11.9	0.0	11.0
COc1cc(C(=O)NC(NC(=S)Nc2ccc(NC(C)=O)cc2)C(Cl)(Cl)Cl)cc(OC)c1OC (stereo unspecified)	nt	nt	nt	nt	0.0	nt
O=C1S/C(=C/c2ccccc2F)C(=O)N1CNc1ccccc1Cl	nt	nt	nt	nt	-8.2	nt
Cc1ccc(NC(=O)CN2CCCN(S(=O)(=O)c3ccc(Br)s3)CC2)cc1	-8.0	16.1	1.7	nt	nt	33.1*
COCCNC(=O)COc1cccc(Oc2ccccc2)c1	3.0	11.8	1.1	6.2	0.7	30.9*
Cc1cc(O)c(/C=N/Nc2ccc(Cl)cc2)c(=O)o1	95.0*	66.1*	0.9	nt	nt	8.4
O=C(Nc1ccncc1)c1ccccc1F	1.0	-7.4	0.9	-5.5	12.6	42.4*
Cc1cc(C)n(S(=O)(=O)c2cc(C)c(C)cc2C)n1	-6.0	3.8	1.1	12.6	3.7	10.4
CCOC(=O)c1sc(NC(=O)C2CC=CCC2C(=O)O)c(C(N)=O)c1C (stereo unspecified)	nt	nt	nt	nt	8.8	nt
CCn1c(C)nc2cc(S(=O)(=O)N3CCCC3)ccc21	3.0	-3.1	0.9	0.2	5.1	10.9
CC(=O)N1CCN=C1SCc1c(F)cccc1Cl	6.0	3.2	0.8	-3.0	-3.7	32.0*
COc1ccc2nc(Nc3nc4ccccc4c(=O)[nH]3)nc(C)c2c1	nt	nt	nt	nt	-19.1	nt
Cc1nc(-c2ccccc2)sc1C(=O)CSc1ccc(F)cc1	-3.0	-0.8	1.2	nt	nt	12.7
COc1ccc(S(=O)(=O)n2cnc3cc(C)c(C)cc32)cc1	12.0	-5.8	1.4	46.5	5.6	4.7
CCOC(=O)Cc1cc(=O)c2c(=O)n(-c3ccccc3)[nH]c2[nH]1	3.0	3.1	1	-24.6	7.0	4.1
Cc1ccc(CNC(=O)Cn2c(=O)oc3ccccc32)o1	2.0	0.7	0.9	1.2	9.9	39.9*
c1coc(CNc2c3c(nc4ccccc24)CCC3)c1	32.0	0.3	0.7	12.2	0.4	2.9
Cc1ccc(NC(=O)CSc2nnc(Cn3c(=O)sc4ccccc43)n2C)cc1	-5.0	4.8	nt	-3.4	1.4	4.5
Cc1cc(C)c2nc(N3CCC(C(=O)N4CCCC4)CC3)sc2c1	1.0	12.2	1.4	13.9	9.6	9.5
CCCN(CCC)C1CC(=O)N(Cc2ccccc2)C1=O (stereo unspecified)	-1.0	1.5	1.2	-0.3	-10.5	4.0
N=c1ccn(Cc2ccc(Cl)cc2Cl)cc1	12.0	-11.6	0.9	nt	nt	-1.3
CCOC(=O)c1csc(NC(=O)c2ccc(-c3ccccc3)cc2)n1	nt	nt	nt	nt	6.0	nt
CC(NC(=O)C(=O)Nc1ccccc1F)c1ccccc1 (stereo unspecified)	nt	nt	nt	nt	-1.6	nt
O=C(O)CCC(=O)NNc1nc(-c2ccccc2)c2cc(Cl)ccc2n1	nt	nt	nt	nt	2.8	nt

Screens as filed in PubChem BioAssay.
